Screening results deposited in PubChem BioAssay by The Scripps Research Institute Molecular Screening Center.
Sampled rows, rich in hits. Any-hit rate of the full collection: about 3%.
HTR1E agonist – agonists of human 5-HT1E serotonin receptor | CHO 5-HT1E Ga15 NFAT-bla reporter, FRET; 0% DMSO wells, 100% control agonist wells | activation, % at 6 µM | hit rate 0.69% among 65,000;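 active means activation above a set limit, the screen-wide mean activation plus 3 SD, cut at about 8.5% in these data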
5HT1E antag – 5-HT1E (human) receptor antagonism. inhibition, % at 6 µM. hit rate 0.99% among 65,000. P28566. CHO 5-HT1E Ga15 NFAT-bla reporter, FRET, antagonist;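 active means inhibition above a set limit, the mean inhibition across every tested compound plus 3 SD, cut at about 29% in these data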;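 further: signal is the 460 over 535 nm emission ratio of beta-lactamase substrate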
5HT1a antag – blocks the human serotonin 5-HT1a receptor | inhibition, % at 10 µM | CHO 5-HT1a Ga15 NFAT-bla reporter, antagonist mode | hit rate 0.68% among 62,000 | P08908;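 active means inhibition above the mean of all tested compounds plus 3 SD, cut at about 43% in these data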;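 further: receptor stimulated by 5-CT agonist at 100 nM near EC80; beta-lactamase reporter measured by ratiometric fluorescence of a cleavable substrate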
S1P3 agonist – agonists of human S1P3 receptor; hit rate 0.1% among 60,000; activation, % at 4.5 µM; AID 373; Q99500; S1P3 NFAT-BLA reporter cells, agonism, FRET ratio; relative to 1 µM S1P, basal subtracted;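 active means activation above the screen-wide mean plus 3 SD, cut at about 4.5% in these data, passing the limit was not always enough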
Target sequence (Q99500 whole entry, looked up): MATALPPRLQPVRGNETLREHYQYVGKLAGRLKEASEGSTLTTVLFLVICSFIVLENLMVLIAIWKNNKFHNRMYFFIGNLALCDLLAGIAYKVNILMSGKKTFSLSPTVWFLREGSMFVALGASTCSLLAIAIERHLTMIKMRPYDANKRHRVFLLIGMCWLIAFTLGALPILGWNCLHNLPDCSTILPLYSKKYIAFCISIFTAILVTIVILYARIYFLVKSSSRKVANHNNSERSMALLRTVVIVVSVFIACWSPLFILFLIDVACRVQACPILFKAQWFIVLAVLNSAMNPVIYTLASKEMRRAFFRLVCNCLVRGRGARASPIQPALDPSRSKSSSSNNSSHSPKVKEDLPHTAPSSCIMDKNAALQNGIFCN
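material = human S1P3 NFAT-BLA reporter CHO cells | schedule = 4 h compound at 37 °C, 2 h substrate at RT | measured by = fluorescent BLA substrate, ex 405 nm, em 460/535 nm ratio | controls = 1 µM S1P reference | replication = primary once, confirmation triplicate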
5HT1a ag – agonists of human 5-HT1a serotonin receptor; P08908; CHO 5-HT1a Ga15 NFAT-bla reporter, FRET ratio; 0% basal, 100% maximal reference agonist; activation, % at 10 µM; hit rate 0.56% among 65,000;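 active means activation above the screen-wide mean activation plus 3 SD, cut at about 19% in these data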
S1P1 ag pot – activates or potentiates agonism at human S1P1 receptor; P21453; S1P1 CRE-bla cells, forskolin, beta-lactamase FRET, potentiator mode; S1P1 agonist co-added at EC20, 2 nM; 100% = saturating reference agonist, 0% = basal; activation, % at 9.5 µM; hit rate 0.57% among 56,000; AID 449;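 active means activation above a cutoff set at the mean activation of all tested compounds plus 3 SD, cut at about 54% in these data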;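 further: forskolin at 4 µM as EC80 and the EC20 agonist is SEW2871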
A number is an active result; - = inactive; . = not tested or not shown.

SMILES	HTR1E agonist	5HT1E antag	5HT1a antag	S1P3 agonist	5HT1a ag	S1P1 ag pot
O=C(CCN1CCN(c2ccc(F)cc2)CC1)Nc1ccc(F)cc1	-	-	-	-	-	-
O=C(CCCN1Cc2ccccc2C1)c1ccc(F)cc1	-	-	-	-	21.9	-
CCOC(=O)N1CCC(N2Cc3cccc(C(=O)O)c3C2=O)CC1	-	-	-	-	82.9	-
COc1cc(C)c(N)cc1C(C)C	23.4	-	-	-	-	-
COc1cc(C2C3=C(Nc4ncnn42)c2ccccc2CC3)cc(OC)c1OC (centres undefined)	-	61.2	-	-	-	-
CCOC(=O)c1sc2ncn(CC(=O)N(CC)CC)c(=O)c2c1C	-	-	-	-	-	-
COc1cc(-c2nc(-c3cccc(C)c3)no2)cc(OC)c1OC	-	-	-	-	-	-
Cc1ccc(-c2noc(CCC(=O)NCCN3CCN(Cc4ccccc4)CC3)n2)cc1	-	-	-	-	-	-
Cn1c(=O)c2c(nc(Oc3ccc4c(c3)OCO4)n2Cc2ccc(F)cc2)n(C)c1=O	-	-	.	-	-	-
COC(=O)c1c(C)n(-c2ccc(OC)cc2)c2ccc(O)cc12	-	-	-	-	-	65.6
CCCC(c1nnnn1Cc1ccco1)N1CCN(c2cc(Cl)ccc2C)CC1 (centres undefined)	-	-	51.2	-	-	-
COc1ccc(C2CC(C(F)(F)F)n3nc(C(=O)NCCN4CCOCC4)cc3N2)cc1 (centres undefined)	-	-	-	-	36.0	-
O=c1c2ccccc2cnn1-c1nc2ccccc2s1	-	-	-	-	-	-
COc1ccccc1C(c1nnnn1Cc1ccccc1)N1CCN(c2nc3ccccc3s2)CC1 (centres undefined)	-	-	44.4	-	-	-
COc1ccc2c(c1)c(C(=O)CN1CCN(C(=O)c3ccco3)CC1)c(C)n2C	-	-	-	-	-	-
CCc1ccc2oc(-c3cc(N)cc(C)c3O)nc2c1	-	-	-	-	-	64.7
CNC(=O)CCC(=O)Nc1ccc(C(=O)OC)cc1	-	-	-	-	-	.
O=c1n(CCCN2CCN(c3cccc(Cl)c3)CC2)nc2ccccn12	9.5	-	.	-	-	-
CCCC(=O)NC(c1ccco1)c1cc(Cl)c2cccnc2c1O (centres undefined)	-	-	-	-	-	-
CCC(C)(C)n1nnnc1C(c1ccc(O)c(OC)c1)N1CCN(c2nc3ccccc3s2)CC1 (centres undefined)	24.9	-	-	-	-	-
O=S(=O)(c1ccccc1)N1CCN(Cc2cccc(Cl)c2)CC1	-	-	-	-	-	-
O=C(COC(=O)c1ccccc1NC(=O)c1ccco1)NCc1ccc2c(c1)OCO2	-	-	-	-	-	-
Cc1ccc(C(=O)N2CCN(c3cccc(Cl)c3)CC2)cc1C	-	-	-	-	-	-
CCOC(=O)CCc1nn(C)c(=O)c2ccccc12	-	40	-	.	-	.
COC(=O)c1nnn(CC(=O)Nc2cccc(OC)c2)c1C(=O)OC	-	-	-	.	-	.
SMILES	HTR1E agonist	5HT1E antag	5HT1a antag	S1P3 agonist	5HT1a ag	S1P1 ag pot
CCc1c(C)sc(NC(=O)c2cc(-c3ccco3)on2)c1C#N	-	-	-	-	-	92.5
CCNS(=O)(=O)c1ccc(NC(=O)c2cccnc2)cc1	-	-	-	-	-	-
CC(=O)c1ccc(NS(=O)(=O)Cc2ccccc2)cc1	-	-	-	-	-	-
CCc1nnc(NC(=O)CCN2C(=O)c3ccccc3S2(=O)=O)s1	-	-	-	-	-	-
COc1ccc(C(=O)Oc2c(CN3CCOCC3)cc(Cl)c3cccnc23)cc1	-	-	-	-	-	-
c1ccc(CCCNc2ncnc3nc[nH]c23)cc1	-	-	-	-	-	-
CC1(C)CC(=O)C2=C(C1)N(c1cccc(O)c1)C1=C(C2)C(=O)CC(C)(C)C1	-	30	-	-	-	-
Cc1ccccc1OCc1nnc2n1CC(C)S2 (centres undefined)	-	-	-	-	-	-
O=C(NCCCn1ccnc1)c1ccco1	-	-	-	-	20.1	-
O=C(CCN1CCN(c2ccccc2F)CC1)Nc1ccc2c(c1)OCO2	-	-	83.7	-	-	-
COc1ccccc1C(=O)Nc1ccc(C(=O)O)cc1	-	-	-	-	74	-
COc1ccc(-c2nc(-c3cccc(C)c3)no2)cc1OC	-	-	-	-	-	108
O=C(NCCCn1ccnc1)c1ccncc1	-	-	-	-	-	-
CCn1c(=NC(=O)c2ccc(N3C(=O)CCC3=O)cc2)sc2c(OC)ccc(OC)c21	-	31	-	-	-	-
CCOC(=O)CSc1nc2c(sc(=S)n2Cc2ccco2)c(=O)n1-c1ccc(F)cc1	-	-	50.2	.	-	.
CCOC(=O)Nc1ccc2c(c1)N(C(=O)CCN1CCOCC1)c1ccccc1S2=O (centres undefined)	-	-	51.9	-	-	-
COc1ccc(N2CCN(c3ncnc4c3cnn4-c3ccc(C)cc3C)CC2)cc1	-	-	-	-	-	-
COc1cc(C(=O)Oc2c(CN3CCOCC3)cc(Cl)c3cccnc23)cc(OC)c1OC	-	38.4	-	-	-	-
CC(C)OC(=O)c1nn2c(C(F)(F)F)cc(-c3ccc(Br)o3)nc2c1Br	-	-	.	-	-	-
CN(C)S(=O)(=O)c1ccc(NC(=O)c2cc3ccccc3o2)cc1	-	-	-	-	20.7	-
CC(=O)c1ccc(N2CCN(C(=O)c3ccc(OCc4c(C)noc4C)cc3)CC2)cc1	-	-	-	-	-	-
CC1CCCC(C)N1C(=O)CSc1nnc(CSc2ncccn2)n1C (centres undefined)	-	-	-	-	-	-
COc1ccccc1NC(=O)CSc1nnc(-c2ccncc2)n1CC1CCCO1 (centres undefined)	-	-	-	-	37	-
O=C(Nc1c(F)cc(F)cc1Br)c1cc(-c2ccc(O)cc2)on1	-	-	-	-	-	99
S=C(c1ccc(-c2ccccc2Cl)o1)N1CCOCC1	-	-	-	-	-	-
SMILES	HTR1E agonist	5HT1E antag	5HT1a antag	S1P3 agonist	5HT1a ag	S1P1 ag pot
Cc1ccc(-n2ncc3c(N4CCN(c5ccccc5)CC4)ncnc32)c(C)c1	-	51	.	-	-	-
Cc1sc2ncnc(OCC(=O)N3CCN(S(=O)(=O)c4ccccc4)CC3)c2c1C	-	-	-	-	-	-
c1ccc(-c2nc(-n3ccnc3)nc(-n3ccnc3)n2)cc1	-	-	-	-	-	-
CCOc1ccc(NC(=O)CN(C)CC(=O)Nc2ccccc2C#N)cc1OCC	-	-	-	-	288.6	-
Cc1ccc(NC(=O)c2cc(-c3ccco3)on2)cc1C	-	-	-	-	-	72.4
CCN(CC)c1ccc(C2Nc3cccc4cccc(c34)N2)c(O)c1	-	32.3	.	-	-	-
